Among the data in ChEMBL document CHEMBL1159018, “(-)-agelasidine C and (-)-agelasidine D, two new hypotaurocyamine diterpenoids from the Caribbean sea sponge Agelas clathrodes” (J Nat Prod, 1992) are Activity and CC50 values, retold here.

≈ marks a conversion by molar mass, not a printed value. Calls of active or inactive are those of the source. The calls are words filed in the database; no cut-off is given here.

For data set [1], the system named is Proteus vulgaris. The data set is described as follows: Antimicrobial activity against Proteus vulgaris at 1.9 mg/ml by standard disk assay. It counts as functional, organism-based. In short, it runs like this:
(§1)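 Tested at one concentration only, 1.9 mg/ml.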

In data set [2] the test system is Klebsiella pneumoniae. The data set is described as follows: Antimicrobial activity against Klebsiella pneumoniae at 1.9 mg/ml by standard disk assay. The data set is classed as functional, organism-based. In short, it runs like this:
as §1

A short description of data set [3]: Cytotoxicity against CHOK1 cells. The following applies: chinese hamster, CHO-K1 cells; read-out: ED50 (the source's name). The data set is classed as cell-based, Cricetulus griseus. The method, boiled down: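 CHO-K1 cell growth inhibition, reported as ED50 in µg/ml.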
Data set [4] has as its system Staphylococcus aureus. Kind of data set: Antimicrobial activity against Staphylococcus aureus at 1.9 mg/ml by standard disk assay. It counts as functional, organism-based. The method, boiled down: as §1
For data set [5], the system named is Proteus vulgaris. Kind of data set: Antimicrobial activity against Proteus vulgaris by standard disk assay. The data set is classed as functional, organism-based. In short, it runs like this: as §1
For another data set, the system named is Escherichia coli. The data set is described as follows: Antimicrobial activity against Escherichia coli by standard disk assay. It counts as functional, organism-based.
Data set [6] deals with Staphylococcus aureus. The data set is described as follows: Antimicrobial activity against Staphylococcus aureus by standard disk assay. It counts as functional, organism-based. In short, it runs like this:
as §1

For a further data set, the system named is Hafnia alvei. Kind of data set: Antimicrobial activity against Hafnia alvei by standard disk assay. The data set is classed as functional, organism-based.
The test system of data set [7] is Klebsiella pneumoniae. Kind of data set: Antimicrobial activity against Klebsiella pneumoniae by standard disk assay. The data set is classed as functional, organism-based. In short, it runs like this:
as §1

As for `CC1=CCC[C@H](C)[C@@]1(C)CC/C(C)=C/CC/C(C)=C/CS(=O)(=O)CCNC(=N)N`, the result with Proteus vulgaris [1], in the data set on Klebsiella pneumoniae [2] and in the data set on Staphylococcus aureus [4] was Active. In addition, the CC50 in data set [3] turned out to be 5.7 mg/L (≈ 13.5 µM).
Regarding `CC1=CCC[C@H](C)[C@@]1(C)CC/C(C)=C/CC/C(=C/CS(=O)(=O)CCNC(=N)N)CO`, the outcome with Proteus vulgaris [5], with Escherichia coli, in the data set on Staphylococcus aureus [6], with Hafnia alvei and with Klebsiella pneumoniae [7] was Active. The CC50 in data set [3] was 2.21 mg/L (≈ 5.03 µM).
